Screening results from PubChem BioAssay.
Kir21 inh = inhibitors of mouse Kir2.1 inward-rectifier potassium channel; AID 1672; 0.85% of 310,000 active; HEK293-Kir2.1, FluxOR thallium flux fluorescence; stronger effect = lower value; B-score at 10 µM;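 active = fluorescence ratio B-score at or below minus 3 SD of library scores, with starting-brightness B-score within 2 SD, cut at about -4.2 in these data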;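 note: channel flux triggered by added potassium and thallium sulfate stimulus; B-score of peak minus minimum fluorescence over baseline after thallium stimulus; more negative B-score means stronger Kir2.1 block with less thallium influx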
Target sequence (P35561 whole entry, looked up): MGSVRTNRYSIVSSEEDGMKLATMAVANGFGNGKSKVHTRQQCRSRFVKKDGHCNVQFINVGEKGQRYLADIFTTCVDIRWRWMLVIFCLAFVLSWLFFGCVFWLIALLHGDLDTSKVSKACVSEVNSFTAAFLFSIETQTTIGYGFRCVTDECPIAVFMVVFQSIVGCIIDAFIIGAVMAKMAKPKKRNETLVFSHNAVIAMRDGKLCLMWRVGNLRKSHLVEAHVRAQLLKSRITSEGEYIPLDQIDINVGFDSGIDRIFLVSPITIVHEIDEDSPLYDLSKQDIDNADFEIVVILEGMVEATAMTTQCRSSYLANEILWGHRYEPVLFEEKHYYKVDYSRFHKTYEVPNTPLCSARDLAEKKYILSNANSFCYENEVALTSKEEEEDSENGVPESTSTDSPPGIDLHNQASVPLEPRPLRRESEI
TRPC6 activator = activators of mouse TRPC6 channel. Q61143. HEK293-TRPC6 membrane potential dye fluorescence; stronger effect = higher value. B-score at 10 µM. 0.13% of 310,000 active;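 active = B-score of the integrated fluorescence ratio above library mean plus 3 SD, and starting fluorescence ratio within library mean plus 5 SD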;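 note: higher score means more depolarization so channel activation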
TRPC6 inhibitor = inhibitors of mouse TRPC6 channel; HEK293-TRPC6, membrane potential dye, ACh-evoked depolarization; stronger effect = lower value; B-score at 10 µM; 1.1% of 310,000 active; AID 2553;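 active = B-score under library mean minus 3 SD, initial fluorescence not abnormally high, positive integrated signal ratio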;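 note: B-score derived from integrated fluorescence ratio over the kinetic read; more negative B-score means stronger inhibition of depolarization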
TRPC4 act = TRPC4 (mouse) channel activation. B-score at 10 µM. 0.49% of 310,000 active. HEK293 TRPC4beta/mu-opioid, Fluo4 calcium fluorescence; stronger effect = higher value. AID 2237;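 active = B-score above 5 SD of library B-scores, and initial fluorescence ratio not above library mean plus 5 SD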;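 note: positive B-score marks a calcium rise read as TRPC4 activation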
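Assay system: HEK293 cells stably co-expressing mouse TRPC4beta and mu-opioid receptor / Timing: Fluo4 dye loading 45 min at room temperature, 110 s recording / Signal: Fluo4 calcium-sensitive dye fluorescence, kinetic, 1 Hz baseline / Read-out: integrated baseline-normalised fluorescence ratio, converted to per-well B score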
TRPC4 block = TRPC4 (mouse) channel inhibition | Q9QUQ5 | HEK293 TRPC4beta/mu-opioid, DAMGO-evoked Fluo4 calcium flux; stronger effect = lower value | 0.39% of 300,000 active | B-score at 10 µM;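 active = B-score over 3 SD under the library average, no early fluorescence shift, positive overall ratio signal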
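test system = HEK293 cells with stable TRPC4beta plus mu-opioid receptor expression | detection = Fluo4 Ca2+ flux fluorescence | read-out = integrated fluorescence ratio relative to baseline, converted to per-well B score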
TRPC4 potent = allosteric potentiators of mouse TRPC4 channel. Q9QUQ5. B-score at 10 µM. HEK293 TRPC4beta/mu-opioid, DAMGO EC20, Fluo-4 Ca2+ flux; stronger effect = higher value. 0.42% of 310,000 active;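 active = B-score of calcium response area above 5 SD of library B-scores, with initial fluorescence ratio within 5 SD of library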;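 note: B-score of integrated fluorescence ratio over time as area under calcium response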
TRPC4 sel inh 2 = mouse TRPC4 off-target activity of TRPC6 inhibitors, second screen; shares compounds with TRPC6 inhibitor; HEK293 TRPC4/MOR, membrane potential dye fluorescence; channel activated by saturating DAMGO dose; inhibition, % at 10 µM; 42% of 920 active;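 active = compounds whose fluorescence signal differed from control wells by over 3 SD, either direction, in both duplicate plates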
TRPC4 spec = mouse TRPC4 off-target activity of TRPC6 inhibitors; 61% of 920 active; shares compounds with TRPC6 inhibitor; HEK293 TRPC4/mu-opioid, membrane potential fluorescence; activity change, negative = inhibition, % at 10 µM;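 active = rise or fall in signal beyond 3 SD of buffer-only wells in both replicate plates, either sign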;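 note: integrated kinetic ratio of fluorescence range over baseline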
HEK293 MPD ctr 2-1 = parental HEK293 nonspecific activity of TRPC6 inhibitors, second screen | shares compounds with TRPC6 inhibitor | parental HEK293 membrane potential dye fluorescence; maximal acetylcholine challenge after compound addition | signal change vs control, % at 10 µM | 31% of 920 active;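 active = membrane potential signal moving either way by over 3 SD of the maximum-effect control, in both duplicate plates, meaning non-specific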
HEK293 MPD ctr-1 = checks TRPC6 inhibitor effects in parental HEK293 cells; shares compounds with TRPC6 inhibitor; membrane potential signal change, % at 10 µM; AID 2780; 60% of 920 active; parental HEK293 membrane potential dye fluorescence;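 active = membrane potential signal shifting up or down by more than 3 SD of buffer-only wells, on both duplicate plates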
HEK293 MPD ctr-2 = parental HEK293 nonspecific activity of TRPC6 modulators; shares compounds with TRPC6 inhibitor; membrane potential dye fluorescence; membrane potential signal change, % at 10 µM; 51% of 2,400 active; AID 488924;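 active = membrane potential signal moves up or down beyond 5 SD from buffer-only wells, on both duplicate plates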
HEK293 MPD ctr 2-2 = parental HEK293 nonspecific activity of TRPC6 modulators, second screen; membrane potential dye fluorescence; after compound, maximal acetylcholine stimulation; AID 488926; shares compounds with TRPC6 inhibitor; 14% of 2,400 active; inhibition, % at 10 µM;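 active = membrane potential signal drops by more than 5 SD from the mean control signal, in both duplicate plates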;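 note: plate controls were acetylcholine ECmax control wells for no effect and buffer only wells for full effect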
TRPC4/MOR mod = tests whether TRPC6 modulators also affect mouse TRPC4 | percent change from control (negative = decrease, positive = increase), % at 10 µM | HEK293 TRPC4/mu-opioid, membrane potential fluorescence | shares compounds with TRPC6 inhibitor | 69% of 2,400 active;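 active = membrane potential signal moved up or down beyond 5 SD of buffer control wells, in both duplicate plates, actives on both sides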;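 note: plate controls were assay buffer wells for no effect and DAMGO maximal-effect wells for full effect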
TRPC4 ctr inh 2 = mouse TRPC4 off-target activity of TRPC6 modulators, second screen. inhibition, % at 10 µM. shares compounds with TRPC6 inhibitor. HEK293 TRPC4/mu-opioid, membrane potential dye fluorescence; stimulated with maximal-effect DAMGO. 55% of 2,400 active;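 active = drop in membrane potential signal beyond 5 SD of the control wells in both duplicate plates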;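 note: TRPC4 counter screen for TRPC6 hits run under conditions tuned for TRPC6 not TRPC4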
TRPC6 inh conf = mouse TRPC6 inhibitor confirmation. 43% of 3,300 active. inhibition, % at 10 µM. HEK293-TRPC6, membrane potential dye, ACh-evoked depolarization. shares compounds with TRPC6 inhibitor;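 active = fluorescence ratio falls more than 5 SD below the full-stimulation control mean, in both duplicate runs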;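 note: integrated fluorescence ratio of peak minus minimum over baseline after agonist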
TRPC6 act confirm = confirmation of mouse TRPC6 activators; shares compounds with TRPC6 inhibitor; HEK293-TRPC6 membrane potential dye fluorescence, FDSS; activation, % at 10 µM; 11% of 2,800 active; AID 488961;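 active = ratio signal rise beyond 5 SD above unstimulated control wells' mean, seen in both duplicate runs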;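 note: plate controls were buffer EC0 wells for no effect and acetylcholine ECmax response for full effect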
Active calls of the source: *; i = inactive; · = not tested or not shown; + = active, no number; ! = a repeat was not active. The list is not random: actives were taken first. Their share in the collection is about 3%.

SMILES | Kir21 inh | TRPC6 activator | TRPC6 inhibitor | TRPC4 act | TRPC4 block | TRPC4 potent | HEK293 MPD ctr-2 | HEK293 MPD ctr 2-2 | TRPC4/MOR mod | TRPC4 ctr inh 2 | TRPC6 inh conf | TRPC6 act confirm | others
COC(=O)c1ccc2c(c1)C(C)(C)C(/C=C/c1ccc(OC)c(OC)c1OC)=[N+]2C | -7.22* | i | -9.55* | i | i | i | -179.0%* | 88.0%* | -190.5%* | 55.5%* | 71.5%* | i
CN(C)CCNc1nc2sc3c(c2c(=O)n1-c1ccccc1)CCCCC3 | -0.17 | i | i | i | i | i | · | · | · | · | · | ·
CCOC(=O)c1cnc2c(C)cc(C)cc2c1NCCCN1CCOCC1 | -3.31 | i | -8.77* | i | i | i | · | · | · | · | 65.2%* | i | TRPC4 sel inh 2=70.5%*;TRPC4 spec=i;HEK293 MPD ctr 2-1=-14.0%*;HEK293 MPD ctr-1=i
O=C(CN1CCCC1)Nc1c2c(nc3ccccc13)N(Cc1ccccc1)CC2 | -1.88 | i | -6.1* | i | i | i | -311.5%* | i | -49.0%* | 62.5%* | 46.0%* | i
CCc1nn(C)c(N)c1C | 0.16 | i | i | i | i | i | · | · | · | · | · | ·
COCCCC/C(=N\OCCN)c1ccc(C(F)(F)F)cc1 | -3.83 | i | -5.02*! | i | i | i | i | i | 12.5%* | 48.0%* | 43.0%* | i
COC(=O)c1ccc(NC(=O)N2CCCC(C(=O)c3ccccc3OC)C2)cc1 (stereo not drawn) | 1.46 | i | -9.16* | i | i | i | · | · | · | · | i | · | TRPC4 sel inh 2=i;TRPC4 spec=i;HEK293 MPD ctr 2-1=226.0%*;HEK293 MPD ctr-1=i
O=C(Nc1scc(-c2ccc(Br)cc2)c1C(=O)O)c1ccccc1F | 1.27 | i | -5.26* | i | i | i | i | i | i | 39.5%* | 54.0%* | i
CCSC1=N/C(=C\c2ccc(C(=O)O)cc2)C(=O)S1 | -1.43 | i | i | i | i | i | · | · | · | · | · | ·
CC(=O)NCCOc1cccc2ccccc12 | 0.93 | i | i | i | i | i | · | · | · | · | · | ·
CCC(Oc1ccc(C)c(C)c1)C(=O)N1CCCN(C)CC1 (stereo not drawn) | -0.63 | i | i | i | i | i | · | · | · | · | · | ·
